Assay results pooled from the literature.
Compare with care: the assays were run in different laboratories.
Cell line: A549
Read-out: cell growth or viability

For COc1cc2ncnc(NN=C3C(=O)Nc4ccc(Br)cc43)c2cc1OC, the inhibition was -4.3% (10 µM).
The inhibition of COc1cccc(/C=C2\SC(=S)N(CC(=O)Nc3ccccc3)C2=O)c1 is reported as 25.7% (MTT; 10 µM).
With COc1ccc(-c2nc(NN=C3C(=O)Nc4ccc(Br)cc43)c3ccccc3n2)cc1OC the inhibition was 77.1% (10 µM).
For CN1C(=O)/C(=N\NC(=O)c2cc3ccccc3[nH]2)c2cc(F)ccc21, the inhibition was 90.3% (30 µM).
COc1cc(CNC(=O)C[C@H](C)CCC=C(C)C)ccc1OCc1cn(-c2ccc(Cl)cc2)nn1 gave an inhibition of 55% (SRB; 10 µM).
With CCN(CC)CCNC(=O)c1c(C)[nH]c(/C=C2\C(=O)Nc3ccc(F)cc32)c1C the inhibition was 85.7% (30 µM).
O=C1Nc2ccc(Cl)cc2/C1=N/NC(=O)c1cc2ccccc2[nH]1 has an inhibition of 60.6% (30 µM).
The inhibition of O=C(CN1C(=O)/C(=C/c2ccccc2Cl)SC1=S)Nc1ccccc1 is reported as 20.5% (MTT; 10 µM).
With CN1C(=O)/C(=N\NC(=O)c2cc3ccccc3[nH]2)c2cc(Br)ccc21 the inhibition was 97.4% (30 µM).
COc1cc2ncnc(NN=C3C(=O)Nc4ccccc43)c2cc1OC has an inhibition of 32.9% (30 µM).
For O=C1Nc2ccccc2/C1=N/NC(=O)c1cc2ccccc2[nH]1, the inhibition was 90.9% (30 µM).
O=C(CN1C(=O)/C(=C/c2ccc([N+](=O)[O-])cc2)SC1=S)Nc1ccccc1 gave an inhibition of 24.4% (MTT; 10 µM).
With COc1ccc2c(c1)/C(=N/NC(=O)c1cc3ccccc3[nH]1)C(=O)N2C the inhibition was 97.4% (30 µM).
Cn1c(=O)c(NN=C2C(=O)Nc3ccccc32)nc2ccccc21 gave an inhibition of 95.2% (30 µM).
For O=C(CN1C(=O)/C(=C/c2cccc(F)c2)SC1=S)Nc1ccccc1, the inhibition was 26.1% (MTT; 10 µM).
CN1C(=O)/C(=N\NC(=O)c2cc3ccccc3[nH]2)c2cc(Cl)ccc21 has an inhibition of 95.8% (30 µM).
COc1ccccc1/C=C1\SC(=S)N(CC(=O)Nc2ccccc2)C1=O gave an inhibition of 38.3% (MTT; 10 µM).
COc1cc2ncnc(NN=C3C(=O)Nc4ccc(C)cc43)c2cc1OC has an inhibition of 20.5% (30 µM).
The inhibition of O=C(CN1C(=O)/C(=C/c2ccc(Cl)cc2)SC1=S)Nc1ccccc1 is reported as 36.7% (MTT; 10 µM).
With COc1cc2ncnc(NN=C3C(=O)Nc4ccc(F)cc43)c2cc1OC the inhibition was 7.1% (10 µM).
